Assay results of several laboratories.
Each line is one published result; the experiments were not run side by side. pIC50: −log10 of the molar value. In brackets after ≈: the same amount, converted by molar mass.

`COC(CNC1=CC2=NCCc3c[nH]c(c32)C1=O)c1c[nH]c2ccccc12` (stereo not drawn) has a pIC50 of 6.24 (Babesia divergens; parasite growth, SYBR Green; 60 h, blood stage).
For `Cc1c(C(N)=O)c(N)n(N)c(=O)c1C#N`, the inhibition zone was 21 mm (Enterobacter cloacae; microbial growth, well diffusion; ATCC23355; 500 µg/mL).
With `NC1=CC2=NCCc3c[nH]c(c32)C1=O` the pIC50 was 6.39 (Babesia divergens; parasite growth, SYBR Green; 60 h, blood stage).
For `Cc1c(C(N)=S)c(N)n(N)c(=O)c1C#N`, the inhibition zone was 19 mm (Enterobacter cloacae; microbial growth, well diffusion; ATCC23355; 500 µg/mL).
`CN(Cc1ccc(C(C)(C)C)cc1)Cc1cccc2ccccc12` gave an inhibition zone of 27.8 mm (Trichophyton mentagrophytes; microbial growth, disc diffusion; ATCC18748; 0.002 µg/mL, 72 h).
`O=C1C(Br)=C(Br)C(=O)c2ccccc21` gave an MIC of less than 1.56 µg/mL (Trichophyton mentagrophytes; microbial growth, broth dilution; ATCC9533; 96 h).
`Cn1cc2c3c1C(=O)C(NCCc1ccc(O)cc1)=CC3=NCC2` has a pIC50 of 6.00 (Babesia divergens; parasite growth, SYBR Green; 60 h, blood stage).
`CN(Cc1ccc(C2(C(F)(F)F)CC2)cc1)Cc1cccc2ccccc12` gave an inhibition zone of no less than 55 mm (Trichophyton mentagrophytes; microbial growth, disc diffusion; ATCC18748; 0.256 µg/mL, 72 h).
`CN(C)c1ccc(-c2c(C(N)=O)c(N)n(N)c(=O)c2C#N)cc1` gave an inhibition zone of 17 mm (Enterobacter cloacae; microbial growth, well diffusion; ATCC23355; 500 µg/mL).
For `COC1=CC2=[N+](C)CCc3c[nH]c(c32)C1=O`, the pIC50 was 6.00 (Babesia divergens; parasite growth, SYBR Green; 60 h, blood stage).
For `N#Cc1c(-c2ccc(OCc3ccccc3)cc2)c(C(N)=S)c(N)n(N)c1=O`, the inhibition zone was 15 mm (Enterobacter cloacae; microbial growth, well diffusion; ATCC23355; 500 µg/mL).
`COC1=CC(=O)c2ccccc2C1=O` has an MIC of 6.25 µg/mL (≈ 33.2 µM) (Trichophyton mentagrophytes; microbial growth, broth dilution; ATCC9533; 96 h).
